We go through 26 compounds from ChEMBL document CHEMBL4364265, “Oridonin derivatives as potential anticancer drug candidates triggering apoptosis through mitochondrial pathway in the liver cancer cells” (Eur J Med Chem, 2019).

Experiment [1] relates to HepG2. The experiment is described as follows: Antiproliferative activity against human HepG2 cells incubated for 72 hrs by CCK8 cells. In kind it is functional, cell-based. The following applies: HepG2, 72 h. The method, boiled down: (§1)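 CCK-8 proliferation assay. 10,000 cells per well were preincubated 24 h at 37 °C with 5% CO2, then given compound dissolved in DMSO and incubated 72 h. CCK-8 was added for 4 h and absorbance read at 450 nm. IC50 was taken from dose-response curves as mean ± SEM of at least three independent experiments, with paclitaxel as positive control. HepG2 and L-O2 were grown in DMEM/10% FBS; A549 and RPMI-8226 in RPMI 1640/10% FBS.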

The next experiment deals with RPMI-8226. The experiment is described as follows: Antiproliferative activity against human RPMI8226 cells incubated for 72 hrs by CCK8 cells. In kind it is functional, cell-based. Conditions: RPMI-8226, 72 h. The method, boiled down:
as §1

The test system of another experiment is A549. In words: Antiproliferative activity against human A549 cells incubated for 72 hrs by CCK8 cells. It is filed as functional, cell-based. Conditions: A549, 72 h. The method, boiled down:
as §1

Experiment [2] in a line: Selectivity index, ratio of IC50 for human LO2 cells to IC50 for human PLC/PRF/5 cells. The method in brief:
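L-O2 and PLC/PRF/5 cells were grown in DMEM with 10% FBS at 37 °C and 5% CO₂. For CCK-8 proliferation, 10,000 cells per well were pre-incubated 24 h, then exposed to compound in DMSO for 72 h. CCK-8 was added for 4 h and A450 read. IC50 came from dose–response curves; SI is IC50(L-O2)/IC50(PLC/PRF/5).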

For experiment [3], the system named is PLC-PRF-5. The experiment is described as follows: Inhibition of colony formation in human PLC/PRF/5 cells assessed as decrease in colony size at 0.1 to 1 uM incubated for 10 days by crystal violet staining based microscopic method.
In experiment [4] the test system is PLC-PRF-5. In words: Antitumour activity against human PLC/PRF/5 cells xenografted in nude mouse assessed as reduction in tumour weight at 10 mg/kg, iv administrated once every 3 days for 4 weeks relative to control. It is filed as functional. The method, boiled down: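 PLC/PRF/5 xenograft. 2 × 10^7 cells in 0.2 mL saline were injected s.c. into the right forelimb of nude mice. At about 120 mm3, mice were randomized into 3 groups of 6 and dosed i.v. at 10 mg/kg once every three days for 4 weeks. Vehicle was 10% N-methylpyrrolidone/12% Tween-80/78% saline. Volume (a×b²/2) and body weight were recorded daily, and tumors were excised and weighed at the end.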
(A xenograft is tissue or cells of one species grown in another, often human tumour cells in immunodeficient mice.)

Experiment [5] concerns HepG2. In words: Inhibition of colony formation in human HepG2 cells at 0.1 to 1 uM incubated for 10 days by crystal violet staining based microscopic method. In kind it is functional, cell-based. The method in brief:
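Five hundred cells plated per 30 mm dish and left 12 h. Medium with compound was added (0, 0.1, 0.5, 1 µM) or DMSO as negative control, and cells grew 10 days. Colonies were fixed in methanol 15 min, stained with 0.1% crystal violet 15 min, photographed and counted. Colony size was checked by microscope. Relative colony number is mean ± SD of ≥3 independent experiments.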

For another experiment, the system named is L02. In words: Cytotoxicity against human LO2 cells incubated for 72 hrs by CCK8 cells. In kind it is cell-based. Conditions: L02, 72 h. The method, boiled down: as §1
Experiment [6] concerns PLC-PRF-5. The experiment is described as follows: Antiproliferative activity against human PLC/PRF/5 cells incubated for 72 hrs by CCK8 cells. It is filed as functional, cell-based. The following applies: PLC-PRF-5, 72 h.

Activity calls are given as the source filed them. No cut-off for these calls is given here.

Usually IC50 stands for the concentration needed to halve the response being measured. As to `C=C1C(=O)[C@]23[C@H](O)[C@H]1CC[C@H]2[C@@]12CO[C@]3(O)[C@@H](OC(C)=O)[C@@H]1C(C)(C)CC[C@@H]2OC(C)=O`, the concentration for half-maximal inhibition (IC50) was found to be 12.3 µM in the experiment on HepG2 [1], 13 µM in the experiment on RPMI-8226 and 10.5 µM in the experiment with A549.
The like results for `C=C1C(=O)[C@]23[C@H](O)[C@H]1CC[C@H]2[C@@]12CO[C@@]3(O)[C@@H](O)[C@@H]1C(C)(C)CC[C@@H]2OC(C)=O` were, in that order, 5.67 µM, 11 µM and 10.9 µM.
Take `C=C1C(=O)[C@]23[C@H](OC(=O)c4ccc(F)c(NC(=O)c5ccc(OC)c(OCc6ccccc6)c5)c4)[C@H]1CC[C@H]2[C@@]12CO[C@]3(O)[C@@H](O)[C@@H]1C(C)(C)CC[C@@H]2O`: the IC50 turned out to be 8.2 µM with HepG2 [1], 6.71 µM with RPMI-8226 and 11 µM in the experiment with A549.
For `C=C1C(=O)[C@]23[C@H](OC(=O)/C=C/c4cc(OC)c(OC)c(OC)c4)[C@H]1CC[C@H]2[C@@]12CO[C@]3(O)[C@@H](O)[C@@H]1C(C)(C)CC[C@@H]2O`, in that order: 5.98 µM, 5.98 µM and 8.8 µM.
For `C=C1C(=O)[C@]23[C@H](OC(=O)c4cccnc4Cl)[C@H]1CC[C@H]2[C@@]12CO[C@]3(O)[C@@H](O)[C@@H]1C(C)(C)CC[C@@H]2O`, in that order: 27.5 µM, 15.8 µM and 31.1 µM.
Turning to `C=C1C(=O)[C@]23[C@H](OC(=O)[C@@H]4OC(c5ccc(OC)cc5)N(C(=O)OC(C)(C)C)[C@H]4c4ccccc4)[C@H]1CC[C@H]2[C@@]12CO[C@]3(O)[C@@H](O)[C@@H]1C(C)(C)CC[C@@H]2O` (stereo partly drawn), the IC50 in the experiment on HepG2 [1] came to 44.6 µM; in the experiment on RPMI-8226 it was 16.6 µM; in the experiment on A549, 22.6 µM.
As to `C=C1C(=O)[C@]23[C@H](OC(=O)c4ccc(OCc5ccccc5)cc4F)[C@H]1CC[C@H]2[C@@]12CO[C@]3(O)[C@@H](O)[C@@H]1C(C)(C)CC[C@@H]2O`, the IC50 in the experiment with HepG2 [1] turned out to be 16 µM; in the experiment on RPMI-8226 it was 17.5 µM; in the experiment on A549, 14 µM.
The like results for `C=C1C(=O)[C@]23[C@H](OC(=O)CCCCC4CCSS4)[C@H]1CC[C@H]2[C@@]12CO[C@]3(O)[C@@H](O)[C@@H]1C(C)(C)CC[C@@H]2O` (stereo partly drawn) were, in that order, 32.3 µM, over 100 µM and over 100 µM.
The like results for `C=C1C(=O)[C@]23[C@H](OC(=O)c4ccc(F)c(NC(=O)c5ccc(OC(F)(F)F)cc5)c4)[C@H]1CC[C@H]2[C@@]12CO[C@]3(O)[C@@H](O)[C@@H]1C(C)(C)CC[C@@H]2O` were, in that order, 6.54 µM, 10.5 µM and 20.9 µM.
For `C=C1C(=O)[C@]23[C@H](OC(=O)c4ccc(CCl)cc4)[C@H]1CC[C@H]2[C@@]12CO[C@]3(O)[C@@H](O)[C@@H]1C(C)(C)CC[C@@H]2O`, in that order: 5.66 µM, 5.01 µM and 16.7 µM.
Take `C=C1C(=O)[C@]23[C@H](OC(=O)c4ccc(F)c(F)c4F)[C@H]1CC[C@H]2[C@@]12CO[C@]3(O)[C@@H](O)[C@@H]1C(C)(C)CC[C@@H]2O`: the IC50 in the experiment with HepG2 [1] is 15.4 µM; in the experiment on RPMI-8226 it was 14.7 µM; in the experiment with A549, 12.4 µM.
The like results for `C=C1C(=O)[C@]23[C@H](OC(=O)c4ccc(F)c(NC(=O)Cc5ccc(OC)c(OC)c5)c4)[C@H]1CC[C@H]2[C@@]12CO[C@]3(O)[C@@H](O)[C@@H]1C(C)(C)CC[C@@H]2O` were, in that order, 3.76 µM, 19 µM and 17.2 µM.
As for `C=C1C(=O)[C@]23[C@H](O)[C@H]1CC[C@H]2[C@@]12CO[C@]3(O)[C@@H](O)[C@@H]1C(C)(C)CC[C@@H]2O` [ORIDONIN], the “Ratio IC50” value in [2] is listed as 2.4. The IC50 in the experiment with HepG2 [1] is 8.12 µM; with RPMI-8226, 9.25 µM; in the experiment on A549 it was 30.4 µM; in the experiment on L02 it was 17.5 µM; in the experiment with PLC-PRF-5 [6], 7.41 µM. The inhibition entry in the experiment on PLC-PRF-5 [3] and with HepG2 [5] was “Active” each time. Moreover, the outcome in the experiment with PLC-PRF-5 [4] was inactive.
On to `C=C1C(=O)[C@]23[C@H](OC(=O)c4cc(F)ccc4F)[C@H]1CC[C@H]2[C@@]12CO[C@]3(O)[C@@H](O)[C@@H]1C(C)(C)CC[C@@H]2O`, for which the IC50 stood at 26 µM with HepG2 [1], 12.2 µM with RPMI-8226 and 10.7 µM in the experiment on A549.
On to `C=C1C(=O)[C@]23[C@H](OC(=O)Cc4cc(OC)c(OC)c(OC)c4)[C@H]1CC[C@H]2[C@@]12CO[C@]3(O)[C@@H](O)[C@@H]1C(C)(C)CC[C@@H]2O`, for which the IC50 in the experiment on HepG2 [1] was 8.79 µM; in the experiment with RPMI-8226, 10.9 µM; in the experiment with A549 it was 37.5 µM.
For `C=C1C(=O)[C@]23[C@H](OC(=O)c4ccc(OC)c(OCCBr)c4)[C@H]1CC[C@H]2[C@@]12CO[C@]3(O)[C@@H](O)[C@@H]1C(C)(C)CC[C@@H]2O`, in that order: 9.76 µM, 8.65 µM and 11.5 µM.
In the case of `C=C1C(=O)[C@]23[C@H](OC(=O)c4ccc(C#N)cc4)[C@H]1CC[C@H]2[C@@]12CO[C@]3(O)[C@@H](O)[C@@H]1C(C)(C)CC[C@@H]2O`, the figures for the half-inhibitory concentration (IC50) with HepG2 [1], in the experiment with RPMI-8226 and in the experiment on A549 were 36.6 µM, 35.2 µM and 17.4 µM, respectively.
On to `C=C1C(=O)[C@]23[C@H](OC(=O)[C@H](CC(C)C)NC(=O)OC(C)(C)C)[C@H]1CC[C@H]2[C@@]12CO[C@]3(O)[C@@H](O)[C@@H]1C(C)(C)CC[C@@H]2O`, for which, in [2], the “Ratio IC50” value is 2.4. Also, the IC50 in the experiment with HepG2 [1] stood at 0.98 µM; in the experiment with L02, 6.3 µM; in the experiment with PLC-PRF-5 [6], 2.67 µM. For the same compound, in the experiment on HepG2 [5], the inhibition result was “Active”.
With `C=C1C(=O)[C@]23[C@H](OC(=O)c4ccc(F)cc4)[C@H]1CC[C@H]2[C@@]12CO[C@]3(O)[C@@H](O)[C@@H]1C(C)(C)CC[C@@H]2O`, the IC50 in the experiment on HepG2 [1] was 3.1 µM; in the experiment with RPMI-8226, 14.3 µM; in the experiment with A549, 14.7 µM.
For the compound `C=C1C(=O)[C@@]23C(=O)[C@@H](OC(C)=O)[C@@H]4C(C)(C)CC[C@H](OC(C)=O)[C@@]4(COC(C)=O)[C@@H]2CC[C@@H]1[C@H]3OC(C)=O`, the values for the IC50 with HepG2 [1], in the experiment on RPMI-8226 and with A549 were 5.4 µM, 13.9 µM and 10.5 µM, respectively.
For `C=C1C(=O)[C@]23[C@H](OC(=O)CCc4ccc(OC)c(OC)c4)[C@H]1CC[C@H]2[C@@]12CO[C@]3(O)[C@@H](O)[C@@H]1C(C)(C)CC[C@@H]2O`, in that order: 9.63 µM, 10.1 µM and 22.8 µM.
In the experiment on HepG2 [1], `C=C1C(=O)[C@@]23C(=O)[C@H]4OC[C@]5([C@@H](OC(C)=O)CCC(C)(C)[C@@H]45)[C@@H]2CC[C@@H]1[C@H]3O` had a half-inhibitory concentration (IC50) of 2.07 µM.
`C=C1C(=O)[C@]23[C@H](OC(=O)/C=C/c4ccc(OC)c(OC)c4)[C@H]1CC[C@H]2[C@@]12CO[C@]3(O)[C@@H](O)[C@@H]1C(C)(C)CC[C@@H]2O`: the “Ratio IC50” value in experiment [2] is given as 1.8. The half-maximal inhibitory concentration (IC50) with HepG2 [1] was 1.98 µM; in the experiment with RPMI-8226, 5.77 µM; in the experiment on A549, 24.9 µM; with L02, 1.85 µM; in the experiment with PLC-PRF-5 [6] it was 1.03 µM. In addition, the inhibition entry in the experiment with HepG2 [5] is “Active”.
For `CC(=O)O[C@H]1C(=O)[C@@]2(C)[C@H]([C@H](OC(=O)c3ccccc3)[C@]3(O)C[C@H](OC(=O)[C@H](O)[C@@H](NC(=O)c4ccccc4)c4ccccc4)C(C)=C1C3(C)C)[C@]1(OC(C)=O)CO[C@@H]1C[C@@H]2O` [PACLITAXEL], the IC50 came out at 0.18 µM in the experiment on HepG2 [1], 1.53 µM with RPMI-8226 and 0.39 µM in the experiment on A549.
The like results for `C=C1C(=O)[C@]23[C@H](OC(=O)CCc4ccc(OC)cc4)[C@H]1CC[C@H]2[C@@]12CO[C@]3(O)[C@@H](O)[C@@H]1C(C)(C)CC[C@@H]2O` were, in that order, 8.99 µM, 9.42 µM and 14 µM.
On to `C=C1C(=O)[C@]23[C@H](OC(=O)CCc4cc(OC)c(OC)c(OC)c4)[C@H]1CC[C@H]2[C@@]12CO[C@]3(O)[C@@H](O)[C@@H]1C(C)(C)CC[C@@H]2O`, for which the IC50 amounted to 12.6 µM in the experiment on HepG2 [1], 12.4 µM in the experiment with RPMI-8226 and 11 µM with A549.
